Source: ChEMBL document CHEMBL4411337, “2-Aminothiazole Derivatives as Selective Allosteric Modulators of the Protein Kinase CK2. 1. Identification of an Allosteric Binding Site” (J Med Chem, 2019)
pIC50: −log10 of the molar value. Calls of active or inactive are those of the source. The calls are words filed in the database; no cut-off is given here.

How the values were obtained:
[1] = target: CDK6/cyclin D3 (Homo sapiens) (UniProt P30281+Q00534); experiment: Inhibition of CDK6/cyclin D3 (unknown origin) assessed as residual activity at 50 uM relative to control; type: protein-complex assay
How it was run: (§1)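 Selectivity profiling against a panel of 44 human kinases. For each kinase, ATP was set to that kinase's Km. Values are residual activity in duplicate assays.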

[2] = target: Proto-oncogene tyrosine-protein kinase Src (Homo sapiens) (UniProt P12931); experiment: Inhibition of cSRC (unknown origin) assessed as residual activity at 50 uM relative to control
How it was run: (§2)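 Profiling panel of 44 human kinases. ATP set to each kinase's Km. Run in duplicate; duplicates within 15–17% of each other.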

[3] = target: Serine/threonine-protein kinase PAK 2 (Homo sapiens) (UniProt Q13177); experiment: Inhibition of PAK2 (unknown origin) assessed as residual activity at 50 uM relative to control; how it was run: as §1
[4] = target: Tyrosine-protein kinase Fyn (Homo sapiens) (UniProt P06241); experiment: Inhibition of FYN (unknown origin) assessed as residual activity at 50 uM relative to control; how it was run: as §1
[5] = target: CDK2/Cyclin A2 (Homo sapiens) (UniProt P24941+P20248); experiment: Inhibition of CDK2/cyclin A (unknown origin) assessed as residual activity at 50 uM relative to control; type: protein-complex assay; how it was run: as §1
[6] = target: Serine/threonine-protein kinase mTOR (Homo sapiens) (UniProt P42345); experiment: Inhibition of MTOR (unknown origin) assessed as residual activity at 50 uM relative to control; how it was run: as §1
[7] = target: Ephrin type-A receptor 4 (Homo sapiens) (UniProt P54764); experiment: Inhibition of EPHA4 (unknown origin) assessed as residual activity at 50 uM relative to control; how it was run: as §1
[8] = target: Ribosomal protein S6 kinase alpha-1 (Homo sapiens) (UniProt Q15418); experiment: Inhibition of RSK1 (unknown origin) assessed as residual activity at 50 uM relative to control; how it was run: as §2
[9] = target: Casein kinase II alpha/beta (Homo sapiens) (UniProt P67870+P68400); experiment: Inhibition of recombinant human GST-tagged CK2alpha2/CK2beta2 at 15 uM in presence of ATP by radiometric kinase assay; type: protein-complex assay
[10] = target: Homeodomain-interacting protein kinase 3 (Homo sapiens) (UniProt Q9H422); experiment: Inhibition of HIPK3 (unknown origin) assessed as residual activity at 50 uM relative to control; how it was run: as §1
[11] = target: Tyrosine-protein kinase ABL1 (Homo sapiens) (UniProt P00519); experiment: Inhibition of ABL (unknown origin) assessed as residual activity at 50 uM relative to control; how it was run: as §1
[12] = target: Cyclin-dependent kinase 2/cyclin E1 (Homo sapiens) (UniProt P24864+P24941); experiment: Inhibition of CDK2/cyclin E (unknown origin) assessed as residual activity at 50 uM relative to control; type: protein-complex assay; how it was run: as §1
Homo sapiens = species on record: Homo sapiens; experiment: Inhibition of PKA (unknown origin) assessed as residual activity at 50 uM relative to control; how it was run: as §1
[13] = target: T1, Casein kinase II subunit alpha (Homo sapiens, UniProt P68400); experiment: Inhibition of CK2alpha (unknown origin) assessed as residual activity at 50 uM relative to control; how it was run: as §1
[14] = target: Aurora kinase A (Homo sapiens) (UniProt O14965); experiment: Inhibition of aurora A (unknown origin) assessed as residual activity at 50 uM relative to control
[15] = target: Protein kinase C alpha type (Homo sapiens) (UniProt P17252); experiment: Inhibition of PKCalpha (unknown origin) assessed as residual activity at 50 uM relative to control; how it was run: as §2
[16] = target: Epidermal growth factor receptor (Homo sapiens) (UniProt P00533); experiment: Inhibition of EGFR (unknown origin) assessed as residual activity at 50 uM relative to control; how it was run: as §1
[17] = target: 5'-AMP-activated protein kinase catalytic subunit alpha-1 (Homo sapiens) (UniProt Q13131); experiment: Inhibition of AMPKalpha1 (unknown origin) assessed as residual activity at 50 uM relative to control; how it was run: as §1
[18] = target: Dual specificity mitogen-activated protein kinase kinase 1 (Homo sapiens) (UniProt Q02750); experiment: Inhibition of MEK1 (unknown origin) assessed as residual activity at 50 uM relative to control; how it was run: as §1
[19] = target: Serine/threonine-protein kinase STK11 (Homo sapiens) (UniProt Q15831); experiment: Inhibition of LKB1 (unknown origin) assessed as residual activity at 50 uM relative to control; how it was run: as §1
[20] = target: Tyrosine-protein kinase JAK2 (Homo sapiens) (UniProt O60674); experiment: Inhibition of JAK2 (unknown origin) assessed as residual activity at 50 uM relative to control; how it was run: as §1
[21] = target: Homeodomain-interacting protein kinase 2 (Homo sapiens) (UniProt Q9H2X6); experiment: Inhibition of HIPK2 (unknown origin) assessed as residual activity at 50 uM relative to control; how it was run: as §1
[22] = target: Serine/threonine-protein kinase pim-1 (Homo sapiens) (UniProt P11309); experiment: Inhibition of PIM1 (unknown origin) assessed as residual activity at 50 uM relative to control; how it was run: as §1
[23] = target: Hepatocyte growth factor receptor (Homo sapiens) (UniProt P08581); experiment: Inhibition of MET (unknown origin) assessed as residual activity at 50 uM relative to control; how it was run: as §1
[24] = target: Homeodomain-interacting protein kinase 1 (Homo sapiens) (UniProt Q86Z02); experiment: Inhibition of HIPK1 (unknown origin) assessed as residual activity at 50 uM relative to control; how it was run: as §1
[25] = target: Tyrosine-protein kinase Yes (Homo sapiens) (UniProt P07947); experiment: Inhibition of YES (unknown origin) assessed as residual activity at 50 uM relative to control; how it was run: as §2
[26] = target: T1, Casein kinase II subunit alpha; experiment: Inhibition of recombinant human GST-tagged CK2alpha in presence of ATP by radiometric kinase assay
[27] = target: RAC-alpha serine/threonine-protein kinase (Homo sapiens) (UniProt P31749); experiment: Inhibition of PKBalpha (unknown origin) assessed as residual activity at 50 uM relative to control; how it was run: as §2
[28] = target: Platelet-derived growth factor receptor alpha (Homo sapiens) (UniProt P16234); experiment: Inhibition of PDGFRalpha (unknown origin) assessed as residual activity at 50 uM relative to control; how it was run: as §1
[29] = target: Tyrosine-protein kinase Lyn (Homo sapiens) (UniProt P07948); experiment: Inhibition of LYN (unknown origin) assessed as residual activity at 50 uM relative to control; how it was run: as §1
[30] = target: Calcium/calmodulin-dependent protein kinase type 1 (Homo sapiens) (UniProt Q14012); experiment: Inhibition of CAMK1 (unknown origin) assessed as residual activity at 50 uM relative to control; how it was run: as §1
[31] = target: Cyclin-dependent kinase 7/ cyclin H (Homo sapiens) (UniProt P51946+P50613); experiment: Inhibition of CDK7/cyclin H (unknown origin) assessed as residual activity at 50 uM relative to control; type: protein-complex assay; how it was run: as §1
[32] = target: RAF proto-oncogene serine/threonine-protein kinase (Homo sapiens) (UniProt P04049); experiment: Inhibition of cRAF (unknown origin) assessed as residual activity at 50 uM relative to control; how it was run: as §2
[33] = target: Cyclin-dependent kinase 1/cyclin B1 (Homo sapiens) (UniProt P06493+P14635); experiment: Inhibition of CDK1/cyclin B (unknown origin) assessed as residual activity at 50 uM relative to control; type: protein-complex assay; how it was run: as §1

Sequence of Aurora kinase A (Homo sapiens) (O14965 whole entry, looked up): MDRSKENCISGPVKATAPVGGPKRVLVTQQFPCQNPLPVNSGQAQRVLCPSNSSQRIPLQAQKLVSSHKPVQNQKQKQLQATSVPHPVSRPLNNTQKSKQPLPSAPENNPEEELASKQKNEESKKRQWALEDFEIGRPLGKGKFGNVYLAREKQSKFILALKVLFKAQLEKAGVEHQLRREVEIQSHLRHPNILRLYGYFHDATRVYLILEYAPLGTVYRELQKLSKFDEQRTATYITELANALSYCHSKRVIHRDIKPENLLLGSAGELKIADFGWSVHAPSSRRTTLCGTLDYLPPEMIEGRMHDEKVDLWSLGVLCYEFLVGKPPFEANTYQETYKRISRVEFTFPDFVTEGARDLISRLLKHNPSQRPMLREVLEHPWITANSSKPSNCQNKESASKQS
Sequence of Tyrosine-protein kinase Yes (Homo sapiens) (P07947 2-543 limits assumed): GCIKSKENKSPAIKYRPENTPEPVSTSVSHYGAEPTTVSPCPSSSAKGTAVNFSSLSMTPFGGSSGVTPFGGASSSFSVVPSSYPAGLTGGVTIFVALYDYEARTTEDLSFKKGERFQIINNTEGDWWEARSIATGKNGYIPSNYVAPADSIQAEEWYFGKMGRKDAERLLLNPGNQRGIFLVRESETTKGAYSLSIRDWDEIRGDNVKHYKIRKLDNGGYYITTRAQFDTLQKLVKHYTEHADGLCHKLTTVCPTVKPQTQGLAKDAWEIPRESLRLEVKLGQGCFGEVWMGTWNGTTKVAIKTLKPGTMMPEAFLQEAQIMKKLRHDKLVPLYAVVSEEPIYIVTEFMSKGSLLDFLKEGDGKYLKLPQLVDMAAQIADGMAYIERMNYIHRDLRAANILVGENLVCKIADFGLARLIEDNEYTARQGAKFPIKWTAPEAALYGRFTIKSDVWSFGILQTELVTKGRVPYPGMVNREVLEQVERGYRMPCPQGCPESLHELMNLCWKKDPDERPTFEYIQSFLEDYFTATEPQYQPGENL
Sequence of Tyrosine-protein kinase JAK2 (Homo sapiens) (O60674 whole entry): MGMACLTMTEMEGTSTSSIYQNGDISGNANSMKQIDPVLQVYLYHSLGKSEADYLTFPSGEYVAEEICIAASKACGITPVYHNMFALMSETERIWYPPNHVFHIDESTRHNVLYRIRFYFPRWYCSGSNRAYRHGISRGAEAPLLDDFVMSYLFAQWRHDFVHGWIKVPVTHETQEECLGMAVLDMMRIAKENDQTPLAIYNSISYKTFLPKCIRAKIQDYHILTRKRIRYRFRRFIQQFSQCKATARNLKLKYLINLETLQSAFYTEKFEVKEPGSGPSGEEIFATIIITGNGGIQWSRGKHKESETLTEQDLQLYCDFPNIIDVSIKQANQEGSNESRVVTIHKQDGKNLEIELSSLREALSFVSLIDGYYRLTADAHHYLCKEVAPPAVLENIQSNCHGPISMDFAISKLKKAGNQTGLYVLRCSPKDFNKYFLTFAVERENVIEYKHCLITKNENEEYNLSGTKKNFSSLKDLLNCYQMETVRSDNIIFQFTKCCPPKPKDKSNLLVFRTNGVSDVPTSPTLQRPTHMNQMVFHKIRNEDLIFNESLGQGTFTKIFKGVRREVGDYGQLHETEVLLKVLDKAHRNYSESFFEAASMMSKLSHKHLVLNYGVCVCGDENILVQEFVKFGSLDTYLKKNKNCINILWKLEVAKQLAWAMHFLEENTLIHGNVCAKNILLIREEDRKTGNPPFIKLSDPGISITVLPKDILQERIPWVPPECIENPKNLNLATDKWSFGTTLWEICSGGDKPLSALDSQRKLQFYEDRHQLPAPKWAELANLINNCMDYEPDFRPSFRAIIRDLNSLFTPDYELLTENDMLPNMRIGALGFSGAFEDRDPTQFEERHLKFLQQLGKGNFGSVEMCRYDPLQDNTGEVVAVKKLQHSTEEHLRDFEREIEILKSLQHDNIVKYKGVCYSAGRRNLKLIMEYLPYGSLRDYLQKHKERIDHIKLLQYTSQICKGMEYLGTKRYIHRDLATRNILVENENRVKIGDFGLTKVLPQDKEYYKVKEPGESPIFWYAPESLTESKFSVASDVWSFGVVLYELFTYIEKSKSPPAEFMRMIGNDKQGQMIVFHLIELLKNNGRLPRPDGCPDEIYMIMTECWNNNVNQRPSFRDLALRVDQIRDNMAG
Sequence of RAC-alpha serine/threonine-protein kinase (Homo sapiens) (P31749 whole entry): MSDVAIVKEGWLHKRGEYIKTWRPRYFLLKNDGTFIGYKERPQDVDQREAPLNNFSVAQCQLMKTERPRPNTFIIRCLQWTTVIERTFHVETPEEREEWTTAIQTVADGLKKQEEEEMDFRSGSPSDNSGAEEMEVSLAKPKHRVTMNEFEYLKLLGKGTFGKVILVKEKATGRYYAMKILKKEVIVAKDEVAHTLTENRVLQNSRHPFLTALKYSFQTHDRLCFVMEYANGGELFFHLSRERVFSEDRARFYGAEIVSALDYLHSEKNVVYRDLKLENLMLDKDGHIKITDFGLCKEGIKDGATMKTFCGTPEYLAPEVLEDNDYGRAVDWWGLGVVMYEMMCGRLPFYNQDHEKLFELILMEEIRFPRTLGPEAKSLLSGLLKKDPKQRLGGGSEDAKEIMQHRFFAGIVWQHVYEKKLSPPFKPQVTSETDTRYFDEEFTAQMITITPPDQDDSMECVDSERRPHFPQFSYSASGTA
Sequence of Epidermal growth factor receptor (Homo sapiens) (P00533 whole entry): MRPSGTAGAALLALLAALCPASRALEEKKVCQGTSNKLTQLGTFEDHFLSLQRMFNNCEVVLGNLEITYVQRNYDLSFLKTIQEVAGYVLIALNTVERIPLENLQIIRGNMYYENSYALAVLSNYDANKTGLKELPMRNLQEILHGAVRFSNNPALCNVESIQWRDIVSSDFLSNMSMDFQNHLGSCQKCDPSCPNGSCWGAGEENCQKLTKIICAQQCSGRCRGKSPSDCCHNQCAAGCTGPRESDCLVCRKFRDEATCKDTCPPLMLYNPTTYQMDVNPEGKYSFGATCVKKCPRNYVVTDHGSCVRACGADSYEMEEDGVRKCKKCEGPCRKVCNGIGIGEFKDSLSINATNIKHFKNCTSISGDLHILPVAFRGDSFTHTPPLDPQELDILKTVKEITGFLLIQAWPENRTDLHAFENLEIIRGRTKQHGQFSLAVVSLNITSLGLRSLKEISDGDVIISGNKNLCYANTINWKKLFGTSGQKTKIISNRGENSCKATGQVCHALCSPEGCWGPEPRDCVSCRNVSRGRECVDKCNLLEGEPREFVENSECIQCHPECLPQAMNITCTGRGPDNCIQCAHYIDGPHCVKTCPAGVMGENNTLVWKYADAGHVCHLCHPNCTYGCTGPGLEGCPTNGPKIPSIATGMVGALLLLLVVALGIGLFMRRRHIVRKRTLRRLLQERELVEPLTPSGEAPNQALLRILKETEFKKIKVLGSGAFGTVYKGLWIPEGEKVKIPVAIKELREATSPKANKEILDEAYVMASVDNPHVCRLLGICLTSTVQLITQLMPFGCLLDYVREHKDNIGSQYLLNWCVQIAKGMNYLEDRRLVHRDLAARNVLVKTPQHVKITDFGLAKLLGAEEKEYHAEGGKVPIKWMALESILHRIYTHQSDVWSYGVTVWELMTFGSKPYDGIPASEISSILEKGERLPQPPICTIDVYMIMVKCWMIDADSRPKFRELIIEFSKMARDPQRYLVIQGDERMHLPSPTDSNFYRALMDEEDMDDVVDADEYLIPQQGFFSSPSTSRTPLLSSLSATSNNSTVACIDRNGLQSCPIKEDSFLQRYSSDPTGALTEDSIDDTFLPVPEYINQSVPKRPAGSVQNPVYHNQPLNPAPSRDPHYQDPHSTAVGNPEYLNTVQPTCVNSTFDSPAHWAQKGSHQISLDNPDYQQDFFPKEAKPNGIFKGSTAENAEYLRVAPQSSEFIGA
Sequence of Calcium/calmodulin-dependent protein kinase type 1 (Homo sapiens) (Q14012 whole entry, looked up): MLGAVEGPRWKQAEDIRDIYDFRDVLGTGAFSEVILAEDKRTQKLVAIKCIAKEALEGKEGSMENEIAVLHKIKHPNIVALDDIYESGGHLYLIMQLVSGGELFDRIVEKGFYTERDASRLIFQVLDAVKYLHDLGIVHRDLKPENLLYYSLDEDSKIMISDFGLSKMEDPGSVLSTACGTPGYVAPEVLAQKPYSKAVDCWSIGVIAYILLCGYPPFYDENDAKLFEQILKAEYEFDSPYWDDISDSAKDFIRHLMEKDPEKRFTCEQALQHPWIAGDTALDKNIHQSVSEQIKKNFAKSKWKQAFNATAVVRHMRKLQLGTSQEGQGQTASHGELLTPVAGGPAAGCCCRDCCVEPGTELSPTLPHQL
Sequence of Ribosomal protein S6 kinase alpha-1 (Homo sapiens) (Q15418 whole entry): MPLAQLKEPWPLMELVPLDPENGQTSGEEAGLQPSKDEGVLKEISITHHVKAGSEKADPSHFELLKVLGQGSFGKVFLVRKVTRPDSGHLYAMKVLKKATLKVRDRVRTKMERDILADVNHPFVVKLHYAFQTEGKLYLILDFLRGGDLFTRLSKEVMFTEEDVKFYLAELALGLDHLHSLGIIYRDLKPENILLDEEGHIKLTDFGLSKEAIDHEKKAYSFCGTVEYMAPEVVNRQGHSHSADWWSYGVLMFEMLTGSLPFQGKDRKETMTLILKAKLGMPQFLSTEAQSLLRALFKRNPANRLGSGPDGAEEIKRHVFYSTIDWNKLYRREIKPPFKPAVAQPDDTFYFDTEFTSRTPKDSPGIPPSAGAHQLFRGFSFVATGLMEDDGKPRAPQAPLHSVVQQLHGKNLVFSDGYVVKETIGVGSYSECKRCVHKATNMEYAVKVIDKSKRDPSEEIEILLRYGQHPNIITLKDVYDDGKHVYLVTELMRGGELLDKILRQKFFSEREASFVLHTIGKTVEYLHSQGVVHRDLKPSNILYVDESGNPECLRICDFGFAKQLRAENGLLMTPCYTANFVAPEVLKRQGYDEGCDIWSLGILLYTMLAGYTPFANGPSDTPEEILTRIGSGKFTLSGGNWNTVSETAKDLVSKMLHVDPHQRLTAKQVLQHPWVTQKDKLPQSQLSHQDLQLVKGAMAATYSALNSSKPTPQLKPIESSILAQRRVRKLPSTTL

O=C(O)c1ccc(Nc2nc(-c3cccc([N+](=O)[O-])c3)cs2)cc1
Activity [1]: 95% | Activity [2]: 97% | Activity [3]: 102% | Activity [4]: 97% | Activity [5]: 86% | Activity [6]: 104% | Activity [7]: 45% | Activity [8]: 99% | inhibition [9]: Active | Activity [10]: 98% | Activity [11]: 104% | Activity [12]: 101% | Activity (Homo sapiens): 87% | Activity [13]: 0% | Activity [14]: 79% | Activity [15]: 86% | Activity [16]: 26% | Activity [17]: 71% | Activity [18]: 103% | Activity [19]: 85% | Activity [20]: 104% | Activity [21]: 83% | Activity [22]: 46% | Activity [23]: 102% | Activity [24]: 97% | Activity [25]: 100% | pIC50 [26]: 5.15 | Activity [27]: 85% | Activity [28]: 65% | Activity [29]: 104% | Activity [30]: 101% | Activity [31]: 104% | Activity [32]: 92% | Activity [33]: 89%
